Measurements published in paper PMC6704442 (ACS Omega, 2019).
Where “and” joins values, the source holds several entries; their conditions need not be identical. Identical values can stand only once.

Experiments:
[1] = 40 mg kg^–1; cited from earlier work
[2] = literature value for comparison; cited from earlier work
H1 histone = H1 histone binding by steady-state fluorescence quenching; conditions: 300 K, ±2σ
[3] = target: human serum albumin (HSA) (Homo sapiens, UniProt P02768); experiment: HSA binding by steady-state fluorescence quenching; conditions: 300 K, ±2σ
Chain of human serum albumin (HSA) (P02768 25-609): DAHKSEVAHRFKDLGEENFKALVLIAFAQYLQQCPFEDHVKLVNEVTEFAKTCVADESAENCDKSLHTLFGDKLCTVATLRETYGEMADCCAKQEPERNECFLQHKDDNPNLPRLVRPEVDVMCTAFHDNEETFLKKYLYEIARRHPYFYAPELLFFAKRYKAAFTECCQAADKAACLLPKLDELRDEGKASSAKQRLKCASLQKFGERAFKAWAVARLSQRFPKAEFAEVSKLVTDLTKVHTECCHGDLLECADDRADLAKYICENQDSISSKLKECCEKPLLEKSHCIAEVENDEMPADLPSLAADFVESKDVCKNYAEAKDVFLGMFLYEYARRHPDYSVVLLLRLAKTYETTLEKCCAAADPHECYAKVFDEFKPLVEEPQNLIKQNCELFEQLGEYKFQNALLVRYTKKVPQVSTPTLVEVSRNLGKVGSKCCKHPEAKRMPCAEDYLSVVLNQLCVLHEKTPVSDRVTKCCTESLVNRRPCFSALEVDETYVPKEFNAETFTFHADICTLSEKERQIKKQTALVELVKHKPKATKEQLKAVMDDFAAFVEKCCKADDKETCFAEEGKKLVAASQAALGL
Method in brief: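 Human serum albumin (5 μM, 3 mL, freshly prepared in buffer) was titrated with successive additions of test compound stock at 300 K. Excitation was 283 nm and emission was read at 372 nm, with slits of 1 and 5 nm. Fluorescence was inner-filter corrected. KSV came from the Stern–Volmer equation; Ka and n came from log[(F0−F)/F] versus log[Q]. Performed in triplicate.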

Row | SMILES | tmax [1] [h] | AUCtotal [2] [μg h L^–1] | CLapp [2] [L h^–1] | Vd [2] [L] | t1/2e [2] [h] | KSV × 10^–3 (Stern-Volmer constant), H1 (H1 histone) | n (number of binding sites), H1 (H1 histone) | KSV × 10^–3 (Stern-Volmer constant), HSA [3] | n (number of binding sites), HSA [3]
1 | [Cl][Ru]([Cl])([Cl])[Cl].[Na+].c1ccc2[nH]ncc2c1.c1ccc2[nH]ncc2c1 [KP-1339/IT139, sodium trans-[tetrachloridobis(1H-indazole)ruthenate(III)]] | 2.5 |  |  |  |  |  |  |  | 
2 | Cc1ccc(C(C)C)cc1.[Cl][Ru]([Cl])[PH]12CN3CN(CN(C3)C1)C2 [RAPTA-C] |  | 891 | 0.009 | 0.153 | 11.47 | 1.85 ± 0.21 × 10^–3 | 1.06 ± 0.03 | 7.06 ± 1.37 × 10^–3 | 0.87 ± 0.04
3 | N.N.[Cl][Pt][Cl] [cisplatin] |  |  |  |  |  | 2.28 ± 0.59 × 10^–3 | 0.48 and 0.48 ± 0.14 | 0.58 ± 0.14 × 10^–3 | 1.18 ± 0.21
